≈ marks a conversion by molar mass, not a printed value. Calls of active or inactive are those of the source. No cut-off for these calls is given here.
How the values were obtained:
Assay type in all cases: functional
[1] = tested on: Staphylococcus aureus; test: Antimicrobial activity against methicillin-resistant Staphylococcus aureus by Alamar blue assay
In short: (§1)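 1:2 serial dilution in liquid culture; compound dissolved in DMSO or EtOH. Bacteria grown in TSB+ (5 g/L NaCl); C. albicans in Sabouraud or TSB+. Alamar Blue redox indicator read by colour: blue/purple means growth inhibited, bright pink means growth.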

[2] = tested on: Staphylococcus aureus; test: Antimicrobial activity against methicillin-resistant Staphylococcus aureus by agar extract inclusion assay
In short: (§2)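 Compound dissolved in DMSO or EtOH and mixed into Mueller Hinton agar cooled to 50 °C. Agar serially diluted 1:2 with more cooled agar. Pathogens spotted on the surface at about 2.5 × 10⁵ cells/mL inoculum. Plates incubated overnight at 37 °C and scored for growth inhibition to give the MIC.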

[3] = tested on: Candida albicans; test: Antimicrobial activity against Candida albicans by agar extract inclusion assay; in short: as §2
[4] = tested on: Candida albicans; test: Antimicrobial activity against Candida albicans by Alamar blue assay; in short: as §1
[5] = tested on: Enterococcus sp.; test: Antimicrobial activity against Enterococcus sp. by Alamar blue assay; in short: as §1

SMILES	MIC [1]	MIC [2]	MIC [3]	MIC [4]	MIC [5]	Activity [1]	Activity [4]
CCOC(=O)[C@H](CCCNC(=N)N)NC(=O)[C@H](Cc1c[nH]c2ccccc12)NC(=O)[C@@H](CC(C)C)NC(=O)[C@H](CO)NC(=O)[C@@H](Cc1ccc(O)cc1)NC(=O)CCCCCC(C)C [TAURAMAMIDE ETHYL ESTER]	25 µg/mL (≈ 28 µM)	9.4 µg/mL (≈ 10.5 µM)	75 µg/mL (≈ 84.1 µM)	200 µg/mL (≈ 224 µM)	0.1 µg/mL (≈ 0.112 µM)	–	–
CC(C)CCCCCC(=O)N[C@H](Cc1ccc(O)cc1)C(=O)N[C@@H](CO)C(=O)N[C@H](CC(C)C)C(=O)N[C@@H](Cc1c[nH]c2ccccc12)C(=O)N[C@@H](CCCNC(=N)N)C(=O)O [TAURAMAMIDE]	–	200 µg/mL (≈ 231 µM)	50 µg/mL (≈ 57.9 µM)	–	0.1 µg/mL (≈ 0.116 µM)	inactive	inactive

Source: ChEMBL document CHEMBL1141433, “Tauramamide, a lipopeptide antibiotic produced in culture by Brevibacillus laterosporus isolated from a marine habitat: structure elucidation and synthesis” (2007)
